In ChEMBL document CHEMBL1125351, “Isobenzofurans as conformationally constrained miconazole analogues with improved antifungal potency” (1992):
Values after ≈ are worked out from the molar mass of the structure shown. Values joined by “and” are separate entries in the source; they are usually repeats but may differ in a detail not shown here. Identical values can stand only once.

What was measured:
Candida albicans [1] = test: Minimum inhibitory concentration against Candida albicans at a pH of 5.7 using SDB medium; format: functional
In short: (§1)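 Broth dilution in Sabouraud dextrose broth, pH 5.7. Compounds dissolved in DMSO or ethanol, serially diluted in medium, inoculated and incubated at 27 °C. Wells read visually at 48 h. MIC is the lowest concentration giving complete growth inhibition.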

Candida albicans [2] = test: Minimum inhibitory concentration against Candida albicans using eagles minimum essential medium (EMEM); format: functional
In short: (§2)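 Candida MICs in Eagle's minimum essential medium, pH 7.0. Compounds in DMSO or ethanol were serially diluted in medium, inoculated and incubated at 37 °C under CO₂. […] The summary value is the geometric mean of the MICs across strains.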

Candida albicans [3] = test: Minimum inhibitory concentration against Candida stellatoidea at a pH of 5.7 using SDB medium; format: functional; in short: as §1
Candida = test: Compound is evaluated for geometric mean of MIC values of Candida species; format: functional; parameters: unit not given beside the values
Candida tropicalis [4] = test: Minimum inhibitory concentration against Candida tropicalis at a pH of 5.7 using SDB medium; format: functional; in short: as §1
Candida tropicalis [5] = test: Minimum inhibitory concentration against Candida tropicalis using eagles minimum essential medium (EMEM); format: functional; in short: as §2
Arthrodermataceae [6] = test: (§3) Compound is evaluated for geometric mean of MIC values of dermatophytes; format: functional
In short: (§4)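 Dermatophyte isolates tested by serial broth dilution in SDB, pH 5.7. Compound stocks in DMSO or ethanol, incubated at 27 °C, and growth read visually at 72 h. MIC is the lowest concentration with no visible growth. The summary value is the geometric mean of the MICs across the organisms.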

Epidermophyton floccosum = test: Minimum inhibitory concentration against Epidermophyton floccosum at a pH of 5.7 using SDB medium; format: functional; in short: as §4
Microsporum canis = test: Minimum inhibitory concentration against Microsporum canis at a pH of 5.7 using SDB medium; format: functional; in short: as §4
Trichophyton benhamiae = test: Minimum inhibitory concentration against Trichophyton mentagrophytes at a pH of 5.7 using SDB medium; format: functional, Arthroderma benhamiae; in short: as §4
Trichophyton rubrum = test: Minimum inhibitory concentration against Trichophyton rubrum at a pH of 5.7 using SDB medium; format: functional; in short: as §4
[7] = Geometric mean for the above three species of Candida, tested in EMEM medium; format: functional; in short: as §2
Candida albicans [8] = test: Minimum inhibitory concentration against Candida stellatoidea using eagles minimum essential medium (EMEM); format: functional; in short: as §2
Candida parapsilosis = test: Minimum inhibitory concentration against Candida parapsilosis at a pH of 5.7 using SDB medium; format: functional; settings: Lodderomyces parapsilosis; in short: as §1
Nannizzia gypsea = test: Minimum inhibitory concentration against Microsporum gypseum at a pH of 5.7 using SDB medium; format: functional; in short: as §4
Arthrodermataceae [9] = test: as §3; format: functional; parameters: unit not given beside the values; in short: as §4
Cavia porcellus [10] = species on record: Cavia porcellus; test: Lession score which is determined as number of animals minus days to become negative; format: functional
In short: (§5)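 Guinea pigs (5 per compound) infected with T. mentagrophytes D24 by swabbing a homogenate onto shaven, abraded skin. From day 4 post-infection, 0.25% (w/v) compound in EtOH–PEG 400–glycerol (10:45:45) was rubbed in topically twice daily for 10 days. Hair samples were cultured on SDA at 27 °C for up to 16 days. Read-outs were the % negative cultures and the day each animal became culture-negative.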

Cavia porcellus [11] = test: In vivo inhibition of topical Trichophyton infection in Guinea Pig after drug administration; format: functional; in short: as §5
Cavia porcellus [12] = test: In vivo inhibition of topical Trichophyton infection in Guinea Pig during drug administration; format: functional; in short: as §5
Cricetinae gen. sp. [13] = test: Inhibition of Vaginal Candida (C-43 strain) infection in Hamsters, estimated as Percent Area under curve at 0.05 % concentration after 8 days of administration; format: functional, Cricetulus griseus
In short: (§6)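 Hamster vaginal C. albicans infection (strains C43 or C60; 10 animals per compound). From day 5 post-infection, a cotton pellet holding 0.15 mL of 0.05% or 0.01% (w/w) compound in EtOH–PEG 400–glycerol (10:45:45) was inserted once daily for 4 or 8 days. Vaginal swabs were filtered and the filters cultured on SDA at 37 °C for 48 h. Read-out was the area under the % negative cultures versus time curve.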

Cricetinae gen. sp. [14] = test: Inhibition of Vaginal Candida (C-60 strain) infection in Hamsters, estimated as Percent Area under curve at 0.05 % concentration after 4 days of administration; format: functional, Cricetulus griseus; in short: as §6
Cricetinae gen. sp. [15] = test: Inhibition of Vaginal Candida (C-60 strain) infection in Hamsters, estimated as Percent Area under curve at 0.05 % concentration after 8 days of administration; format: functional, Cricetulus griseus; in short: as §6
Cricetinae gen. sp. [16] = test: Inhibition of Vaginal Candida (C-60 strain) infection in Hamsters, estimated as Percent Area under curve at 0.01 % concentration after 4 days of administration; format: functional, Cricetulus griseus; in short: as §6
Cricetinae gen. sp. [17] = test: Inhibition of Vaginal Candida (C-43 strain) infection in Hamsters, estimated as Percent Area under curve at 0.25 % concentration after 8 days of administration; format: functional, Cricetulus griseus
Cricetinae gen. sp. [18] = test: Inhibition of Vaginal Candida (C-60 strain) infection in Hamsters, estimated as Percent Area under curve at 0.25 % concentration after 4 days of administration; format: functional, Cricetulus griseus
Cricetinae gen. sp. [19] = test: Inhibition of Vaginal Candida (C-60 strain) infection in Hamsters, estimated as Percent Area under curve at 0.25 % concentration after 8 days of administration; format: functional, Cricetulus griseus

MIC (Candida albicans [1]) | MIC (Candida albicans [2]) | MIC (Candida albicans [3]) | MIC (Candida tropicalis [4]) | MIC (Candida tropicalis [5]) | MIC (Epidermophyton floccosum) | MIC (Microsporum canis) | MIC (Trichophyton benhamiae) | MIC (Trichophyton rubrum) | MIC (Candida albicans [8]) | MIC (Candida parapsilosis) | MIC (Nannizzia gypsea) | Compound | Geometric mean (Candida) | Geometric mean [7] | Geometric mean (Arthrodermataceae [9]) | also measured
64 µg/mL (≈ 219 µM) | 0.25 µg/mL (≈ 0.855 µM) | 64 µg/mL (≈ 219 µM) | 64 µg/mL (≈ 219 µM) | 0.125 µg/mL (≈ 0.427 µM) | 0.063 µg/mL (≈ 0.215 µM) | 4 µg/mL (≈ 13.7 µM) | 2 µg/mL (≈ 6.84 µM) | 2 µg/mL (≈ 6.84 µM) | 0.25 µg/mL (≈ 0.855 µM) | 16 µg/mL (≈ 54.7 µM) | 16 µg/mL (≈ 54.7 µM) | c1ccc(C2(Cn3ccnc3)SCc3ccccc32)cc1 (stereo not drawn) | 53 | 0.19 |  | Geometric mean (Arthrodermataceae [6]): 1.7
16 µg/mL (≈ 51.5 µM) | < 0.031 µg/mL | 32 µg/mL (≈ 103 µM) | 16 µg/mL (≈ 51.5 µM) | 0.125 µg/mL (≈ 0.402 µM) | < 0.031 µg/mL | 2 µg/mL (≈ 6.44 µM) | 2 µg/mL (≈ 6.44 µM) | 2 µg/mL (≈ 6.44 µM) | < 0.031 µg/mL | 0.25 µg/mL (≈ 0.804 µM) | 4 µg/mL (≈ 12.9 µM) | Clc1ccc(C2(Cn3ccnc3)OCc3ccccc32)cc1 (stereo not drawn) | 7.2 | < 0.03 | <0.86 | Lesion score (Cavia porcellus [10]): 3 and >2; Culture negative (Cavia porcellus [11]): 87%; Culture negative (Cavia porcellus [12]): 90%; Inhibition (Cricetinae gen. sp. [13]): 89%; Inhibition (Cricetinae gen. sp. [14]): 88%; Inhibition (Cricetinae gen. sp. [15]): 88%; Inhibition (Cricetinae gen. sp. [16]): 30%
8 µg/mL (≈ 19.3 µM) | 2 µg/mL (≈ 4.83 µM) | 4 µg/mL (≈ 9.66 µM) | 8 µg/mL (≈ 19.3 µM) | 2 µg/mL (≈ 4.83 µM) |  | 8 µg/mL (≈ 19.3 µM) | 8 µg/mL (≈ 19.3 µM) | 8 µg/mL (≈ 19.3 µM) | 2 µg/mL (≈ 4.83 µM) | 4 µg/mL (≈ 9.66 µM) | 16 µg/mL (≈ 38.6 µM) | Clc1ccc(C2(Cn3ccnc3)OCc3c(Cl)cc(Cl)cc32)c(Cl)c1 (stereo not drawn) | 4.9 | 2 | 9.5 | Inhibition (Cricetinae gen. sp. [13]): <30%
> 64 µg/mL |  | > 64 µg/mL | > 64 µg/mL |  | 8 µg/mL (≈ 24.4 µM) | > 64 µg/mL | > 64 µg/mL | 64 µg/mL (≈ 195 µM) |  | 32 µg/mL (≈ 97.6 µM) | > 64 µg/mL | OC1OC(Cn2cncn2)(c2ccc(Cl)cc2)c2ccccc21 (stereo not drawn) |  |  | >54 | 
64 µg/mL (≈ 205 µM) | < 0.031 µg/mL | 32 µg/mL (≈ 103 µM) | 64 µg/mL (≈ 205 µM) | < 0.031 µg/mL | < 0.031 µg/mL | 1 µg/mL (≈ 3.21 µM) | 1 µg/mL (≈ 3.21 µM) | 1 µg/mL (≈ 3.21 µM) | < 0.031 µg/mL | 1 µg/mL (≈ 3.21 µM) | 4 µg/mL (≈ 12.8 µM) | Clc1ccc(C2(Cn3cncn3)OCc3ccccc32)cc1 (stereo not drawn) | 16 | < 0.02 | <0.57 | 
> 64 µg/mL | 0.25 µg/mL (≈ 0.77 µM) | > 64 µg/mL | > 64 µg/mL | 0.25 µg/mL (≈ 0.77 µM) | 0.25 µg/mL (≈ 0.77 µM) | 4 µg/mL (≈ 12.3 µM) | 8 µg/mL (≈ 24.6 µM) | 8 µg/mL (≈ 24.6 µM) | 0.25 µg/mL (≈ 0.77 µM) | 4 µg/mL (≈ 12.3 µM) | 32 µg/mL (≈ 98.5 µM) | Clc1ccc(CC2(Cn3ccnc3)OCc3ccccc32)cc1 (stereo not drawn) | >78 | 0.25 | 4.6 | 

Compound | MIC (Candida albicans [1]) | MIC (Candida albicans [2]) | MIC (Candida albicans [3]) | MIC (Candida tropicalis [4]) | MIC (Candida tropicalis [5]) | MIC (Epidermophyton floccosum) | MIC (Microsporum canis) | MIC (Trichophyton benhamiae) | MIC (Trichophyton rubrum) | MIC (Candida albicans [8]) | MIC (Candida parapsilosis) | MIC (Nannizzia gypsea) | Geometric mean (Candida) | Geometric mean [7] | Geometric mean (Arthrodermataceae [9]) | also measured
Clc1ccc(COC(Cn2ccnc2)c2ccc(Cl)cc2Cl)c(Cl)c1 (stereo not drawn) [MICONAZOLE] | 8 µg/mL (≈ 19.2 µM) | 0.25 µg/mL (≈ 0.601 µM) | 8 µg/mL (≈ 19.2 µM) | 4 µg/mL (≈ 9.61 µM) | 0.125 µg/mL (≈ 0.3 µM) | < 0.031 µg/mL | < 0.031 µg/mL | < 0.031 µg/mL | < 0.031 µg/mL | 0.125 µg/mL (≈ 0.3 µM) | < 0.031 µg/mL | 1 µg/mL (≈ 2.4 µM) | <1.8 | 0.18 | <0.03 | Culture negative (Cavia porcellus [11]): 60%; Culture negative (Cavia porcellus [12]): 20%; Inhibition (Cricetinae gen. sp. [17]): 69%; Inhibition (Cricetinae gen. sp. [18]): 63%; Inhibition (Cricetinae gen. sp. [19]): 63%; Inhibition (Cricetinae gen. sp. [16]): 33%
